According to ChEMBL document CHEMBL2417509, “Synthesis and biological evaluation of prodigiosene conjugates of porphyrin, estrone and 4-hydroxytamoxifen” (2013):

Key:
Format in all cases: functional
[1] = test system: TK-10; experiment: Cytotoxicity against human TK10 cells after 2 days by sulforhodamine B assay; details: TK-10, 48 h
Method in brief: (§1)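 NCI DTP NCI60 multi-dose screen (59 human tumour lines available). Cells exposed to compound over a 5-log mol/L concentration range for 2 days, then fixed and stained with sulphorhodamine B, with optical density read. Growth inhibition calculated relative to time-zero cells and untreated cells, giving GI50 (half-maximal growth inhibition concentration). Average of two replicates.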

[2] = test system: RXF 393; experiment: Cytotoxicity against human RXF393 cells after 2 days by sulforhodamine B assay; details: RXF 393, 48 h
Method in brief: (§2)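 NCI60 multi-dose screen, 59 human tumour lines available. Cells exposed to compound across a 5-log mol/L concentration range for 2 days, then fixed and stained with sulphorhodamine B, optical density read. Growth inhibition calculated against time-zero control and untreated cells. GI50 derived from the dose series, average of two replicates.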

[3] = test system: A498; experiment: Cytotoxicity against human A498 cells after 2 days by sulforhodamine B assay; details: A498, 48 h; method in brief: as §2
[4] = test system: SK-OV-3; experiment: Cytotoxicity against human SKOV3 cells after 2 days by sulforhodamine B assay; details: SK-OV-3, 48 h; method in brief: as §2
[5] = test system: OVCAR-8; experiment: Cytotoxicity against human OVCAR8 cells after 2 days by sulforhodamine B assay; details: OVCAR-8, 48 h; method in brief: as §2
[6] = test system: OVCAR-5; experiment: Cytotoxicity against human OVCAR5 cells after 2 days by sulforhodamine B assay; details: OVCAR-5, 48 h; method in brief: as §2
[7] = test system: OVCAR-3; experiment: Cytotoxicity against human OVCAR3 cells after 2 days by sulforhodamine B assay; details: OVCAR-3, 48 h; method in brief: as §2
[8] = test system: IGROV-1; experiment: Cytotoxicity against human IGROV1 cells after 2 days by sulforhodamine B assay; details: IGROV-1, 48 h; method in brief: as §2
[9] = test system: SK-MEL-5; experiment: Cytotoxicity against human SK-MEL-5 cells after 2 days by sulforhodamine B assay; details: SK-MEL-5, 48 h; method in brief: as §2
[10] = test system: MDA-MB-435; experiment: Cytotoxicity against human MDA-MB-435 cells after 2 days by sulforhodamine B assay; details: MDA-MB-435, 48 h; for CC50: read-out: LC50 (the source's name); method in brief: as §2
[11] = test system: SK-MEL-2; experiment: Cytotoxicity against human SK-MEL-2 cells after 2 days by sulforhodamine B assay; details: SK-MEL-2, 48 h; method in brief: as §2
[12] = test system: M14; experiment: Cytotoxicity against human M14 cells after 2 days by sulforhodamine B assay; details: M14, 48 h; for CC50: read-out: LC50 (the source's name); method in brief: as §2
[13] = test system: LOX IMVI; experiment: Cytotoxicity against human LOXIMVI cells after 2 days by sulforhodamine B assay; details: 48 h; method in brief: as §2
[14] = test system: U-251; experiment: Cytotoxicity against human U251 cells after 2 days by sulforhodamine B assay; details: U-251, 48 h; method in brief: as §1
[15] = test system: SF-539; experiment: Cytotoxicity against human SF539 cells after 2 days by sulforhodamine B assay; details: SF-539, 48 h; method in brief: as §2
[16] = test system: SNB-19; experiment: Cytotoxicity against human SNB19 cells after 2 days by sulforhodamine B assay; details: SNB-19, 48 h; for CC50: read-out: LC50 (the source's name); method in brief: as §1
[17] = test system: SF-268; experiment: Cytotoxicity against human SF268 cells after 2 days by sulforhodamine B assay; details: SF-268, 48 h; method in brief: as §2
[18] = test system: SW-620; experiment: Cytotoxicity against human SW620 cells after 2 days by sulforhodamine B assay; details: SW-620, 48 h; method in brief: as §1
[19] = test system: KM12; experiment: Cytotoxicity against human KM12 cells after 2 days by sulforhodamine B assay; details: KM12, 48 h; method in brief: as §2
[20] = test system: NCI-H522; experiment: Cytotoxicity against human NCI-H522 cells after 2 days by sulforhodamine B assay; details: NCI-H522, 48 h; method in brief: as §2
[21] = test system: HOP-92; experiment: Cytotoxicity against human HOP92 cells after 2 days by sulforhodamine B assay; details: HOP-92, 48 h; for CC50: read-out: LC50 (the source's name); method in brief: as §2
[22] = test system: NCI-H23; experiment: Cytotoxicity against human NCI-H23 cells after 2 days by sulforhodamine B assay; details: NCI-H23, 48 h; method in brief: as §2
[23] = test system: HOP-62; experiment: Cytotoxicity against human HOP62 cells after 2 days by sulforhodamine B assay; details: HOP-62, 48 h; for CC50: read-out: LC50 (the source's name); method in brief: as §2
[24] = test system: RPMI-8226; experiment: Cytotoxicity against human RPMI8226 cells after 2 days by sulforhodamine B assay; details: RPMI-8226, 48 h; method in brief: as §2
[25] = test system: K562; experiment: Cytotoxicity against human K562 cells after 2 days by sulforhodamine B assay; details: K562, 48 h; method in brief: as §2
[26] = test system: HL-60(TB); experiment: Cytotoxicity against human HL-60(TB) cells after 2 days by sulforhodamine B assay; details: HL-60, 48 h; for CC50: read-out: LC50 (the source's name)
Method in brief: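 NCI60 multi-dose screen: cells exposed to compound over a 5-log mol/L concentration range for 2 days, then fixed and stained with sulphorhodamine B and optical density read. Growth inhibition calculated relative to time-zero control and untreated cells; GI50 reported as average of two replicates.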

[27] = test system: MDA-MB-468; experiment: Cytotoxicity against human MDA-MB-468 cells after 2 days by sulforhodamine B assay; details: MDA-MB-468, 48 h; method in brief: as §2
[28] = test system: T47D; experiment: Cytotoxicity against human T47D cells after 2 days by sulforhodamine B assay; details: 48 h; method in brief: as §1
[29] = test system: BT-549; experiment: Cytotoxicity against human BT549 cells after 2 days by sulforhodamine B assay; details: BT-549, 48 h; method in brief: as §2

CC/C(=C(/c1ccc(OCCN(C)C)cc1)c1ccc(OC(=O)CCC(=O)C2=C(C)/C(=C/c3[nH]c(-c4ccc[nH]4)cc3OC)N=C2C)cc1)c1ccccc1
GI50 [1]: 4.9 µM
LC50 [1]: 41.7 µM
TGI [1]: 15.8 µM
GI50 [2]: 2.35 µM
LC50 (concentration killing 50% of cells) [2]: 73.3 µM
TGI [2]: 13 µM
GI50 [3]: 2.96 µM
LC50 [3]: 44.2 µM
TGI [3]: 16.8 µM
GI50 [4]: 7.17 µM
LC50 (concentration killing 50% of starting cells) [4]: > 100 µM
TGI [4]: 30.1 µM
GI50 [5]: 2.76 µM
LC50 [5]: 68 µM
TGI [5]: 10.9 µM
GI50 [6]: 6.99 µM
LC50 [6]: 53.1 µM
TGI [6]: 22 µM
GI50 [7]: 2.11 µM
LC50 [7]: 38.7 µM
TGI [7]: 10.6 µM
GI50 [8]: 3.66 µM
LC50 [8]: > 100 µM
TGI [8]: 15.3 µM
GI50 [9]: 1.53 µM
LC50 (concentration killing 50% of cells) [9]: 5.25 µM
TGI [9]: 3.22 µM
GI50 [10]: 2.55 µM
TGI [10]: 10.3 µM
CC50 [10]: 50.5 µM
GI50 [11]: 2.45 µM
LC50 [11]: 25.3 µM
TGI [11]: 6.42 µM
GI50 [12]: 2.09 µM
TGI [12]: 5.19 µM
CC50 [12]: > 100 µM
GI50 [13]: 0.44 µM
LC50 [13]: 5.13 µM
TGI [13]: 1.62 µM
GI50 [14]: 1.52 µM
LC50 [14]: 33.2 µM
TGI [14]: 7.17 µM
GI50 [15]: 2.62 µM
LC50 [15]: 40.3 µM
TGI [15]: 9.55 µM
GI50 [16]: 5.49 µM
TGI [16]: 21.9 µM
CC50 [16]: 65.9 µM
GI50 [17]: 2.63 µM
LC50 (concentration killing 50% of cells) [17]: > 100 µM
TGI [17]: 18.3 µM
GI50 [18]: 0.76 µM
LC50 (concentration killing 50% of cells) [18]: > 100 µM
TGI [18]: 2.6 µM
GI50 [19]: 1.2 µM
LC50 [19]: 46.8 µM
TGI [19]: 10.8 µM
GI50 [20]: 1.95 µM
LC50 [20]: 28 µM
TGI [20]: 5.89 µM
GI50 [21]: 0.76 µM
TGI [21]: 4.12 µM
CC50 [21]: 26.4 µM
GI50 [22]: 4.03 µM
LC50 (concentration killing 50% of cells) [22]: 70 µM
TGI [22]: 18.7 µM
GI50 [23]: 1.43 µM
TGI [23]: 4.07 µM
CC50 [23]: 49 µM
GI50 [24]: 1.65 µM
LC50 (concentration killing 50% of cells present at time zero) [24]: > 100 µM
TGI [24]: 5.64 µM
GI50 [25]: 2.39 µM
LC50 (concentration killing 50% of cells) [25]: > 100 µM
TGI [25]: 6.4 µM
GI50 [26]: 3.16 µM
TGI [26]: 8.98 µM
CC50 [26]: > 100 µM
GI50 [27]: 3.06 µM
LC50 [27]: 61.3 µM
TGI [27]: 15.5 µM
GI50 [28]: 1.35 µM
LC50 (concentration killing 50% of cells) [28]: > 100 µM
TGI [28]: 8.13 µM
GI50 [29]: 4.29 µM
LC50 (concentration killing 50% of cells present at time zero) [29]: 66.9 µM
TGI [29]: 21.5 µM

CC/C(=C(/c1ccc(OCCN(C)C)cc1)c1ccc(OC(=O)CCCCCCCCC(=O)C2=C(C)/C(=C/c3[nH]c(-c4ccc[nH]4)cc3OC)N=C2C)cc1)c1ccccc1
GI50 [1]: 20.9 µM
LC50 [1]: > 100 µM
TGI [1]: > 100 µM
GI50 [2]: 13.8 µM
LC50 (concentration killing 50% of cells) [2]: > 100 µM
TGI [2]: > 100 µM
GI50 [3]: 15.1 µM
LC50 [3]: > 100 µM
TGI [3]: 72.4 µM
GI50 [4]: > 100 µM
LC50 (concentration killing 50% of starting cells) [4]: > 100 µM
TGI [4]: > 100 µM
GI50 [5]: 9.12 µM
LC50 [5]: > 100 µM
TGI [5]: > 100 µM
GI50 [6]: > 100 µM
LC50 [6]: > 100 µM
TGI [6]: > 100 µM
GI50 [7]: 11 µM
LC50 [7]: > 100 µM
TGI [7]: > 100 µM
GI50 [8]: 22.9 µM
LC50 [8]: > 100 µM
TGI [8]: > 100 µM
GI50 [9]: 1.62 µM
LC50 (concentration killing 50% of cells) [9]: 6.46 µM
TGI [9]: 3.24 µM
GI50 [10]: 4.57 µM
TGI [10]: > 100 µM
CC50 [10]: > 100 µM
GI50 [11]: 30.9 µM
LC50 [11]: > 100 µM
TGI [11]: > 100 µM
GI50 [12]: 2.14 µM
TGI [12]: 4.47 µM
CC50 [12]: 9.33 µM
GI50 [13]: 2.34 µM
LC50 [13]: 27.5 µM
TGI [13]: 5.89 µM
GI50 [14]: 6.61 µM
LC50 [14]: > 100 µM
TGI [14]: > 100 µM
GI50 [15]: 12 µM
LC50 [15]: > 100 µM
TGI [15]: 50.1 µM
GI50 [16]: 6.31 µM
TGI [16]: > 100 µM
CC50 [16]: > 100 µM
GI50 [17]: 6.61 µM
LC50 (concentration killing 50% of cells) [17]: > 100 µM
TGI [17]: > 100 µM
GI50 [18]: 3.72 µM
LC50 (concentration killing 50% of cells) [18]: 56.2 µM
TGI [18]: 14.1 µM
GI50 [19]: 5.25 µM
LC50 [19]: > 100 µM
TGI [19]: > 100 µM
GI50 [20]: 21.4 µM
LC50 [20]: > 100 µM
TGI [20]: > 100 µM
GI50 [21]: 1.95 µM
CC50 [21]: > 100 µM
GI50 [22]: 47.9 µM
LC50 (concentration killing 50% of cells) [22]: > 100 µM
TGI [22]: > 100 µM
GI50 [23]: 16.9 µM
TGI [23]: > 100 µM
CC50 [23]: > 100 µM
GI50 [24]: 3.72 µM
LC50 (concentration killing 50% of cells present at time zero) [24]: > 100 µM
TGI [24]: > 100 µM
GI50 [25]: 4.57 µM
LC50 (concentration killing 50% of cells) [25]: > 100 µM
TGI [25]: > 100 µM
GI50 [26]: 12.3 µM
TGI [26]: > 100 µM
CC50 [26]: > 100 µM
GI50 [27]: 3.63 µM
LC50 [27]: > 100 µM
TGI [27]: > 100 µM
GI50 [28]: 3.55 µM
LC50 (concentration killing 50% of cells) [28]: > 100 µM
TGI [28]: > 100 µM
GI50 [29]: 5.25 µM
LC50 (concentration killing 50% of cells present at time zero) [29]: > 100 µM
TGI [29]: > 100 µM
